Experimental data taken from the RNAGym collection of RNA variant scans (doi:10.1126/science.aae0568).
Variants at the floor of the assay were thinned out.

B1: tRNA (parent)
chain: GUUCCGUUGGCGUAAUGGUAACGCGUCUCCCUCCUAAGGAGAAGACUGCGGGUUCGAGUCCCGUACGGAACG

Variants of: B1
Test: yeast fitness relative to wild type (ratio to wild type); higher = fitter; tRNA-Arg(CCU), competitive growth, 37 C, YPD
How it was run: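 Variants of the tRNA-Arg(CCU) gene, chemically synthesised with a 3% per-site mutation rate at 69 sites, were placed at the native genomic locus in Saccharomyces cerevisiae. The pooled strains were competed in YPD at 37°C for 24 hours in six parallel replicates. Gene amplicons from the start population and from each end population were read by 100-nucleotide paired-end sequencing. Darwinian fitness relative to wild type came from changes in genotype frequencies; genotypes needed ≥ 100 starting reads, and estimates < 0.5 were set to 0.5.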

Variant	yeast fitness
GUUCCGUUGGCGUAAUGGUAACGCGUCUCCCUCCUAAGGAGAAGACUGCGAGUUCGAGUCCCGUACGGCACG [G51A A69C]	0.979
GUUCCGUUGGCGUAAUGGUAACGCGUCUCCCUCCUAAGGAGAAGACUGCCGGUACGAGUCCCGUACGGAACG [G50C U54A]	0.524
GUUCCGUUGGCGUAAUGGUAACGCGUCUCCCUCCUAAGGAGAAGACUGUGGGUUGGAGUCCCGUACGGAACG [C49U C55G]	0.885
GUUCCGUUGGCGUAAUGGUAACGCGUCUCCCUCCUAAGGAGAAGACUGCCGAUUCGAGUCGCGUACGGAACG [G50C G52A C61G]	0.722
GUUCCGUUGGCGUAAUGGUAACGCGUCUCCCUCCUAAGGAGAAGACUGCCGGUUCGAGUCACGUACGGAACG [G50C C61A]	0.544
GUUCCGUUGGCGUAAUGGUAACGCGUCUCCCUCCUAAGGAGAAGACUGCCGGUUAGAGUCCCGUACGGAACG [G50C C55A]	0.619
GUUCCGUUGGCGUAAUGGUAACGCGUCUCCCUCCUAAGGAGAAGACUGUGGGUUCGUCUCCCGUACGGAACG [C49U A57U G58C]	≤ 0.5
GUUCCGUUGGCGUAAUGGUAACGCGUCUCCCUCCUAAGGAGAAGACUGCGCGUACGAGUCCCGUACGGAACG [G51C U54A]	≤ 0.5
GUUCCGUUGGCGUAAUGGUAACGCGUCUCCCUCCUAAGGAGAAGACUGUGGGUUCGAGUCCCGUGGGGAACG [C49U A65G C66G]	≤ 0.5
GUUCCGUUGGCGUAAUGGUAACGCGUCUCCCUCCUAAGGAGAAGACUGCCGGUUCGAGUGCCGUACGGAACG [G50C C60G]	≤ 0.5
GUUCCGUUGGCGUAAUGGUAACGCGUCUCCCUCCUAAGGAGAAGACUGUGGGUUCGAGUCCCGUACUGAACG [C49U G67U]	0.885
GUUCCGUUGGCGUAAUGGUAACGCGUCUCCCUCCUAAGGAGAAGACUGUGGGUUCGAGUCCCGUACCGAACG [C49U G67C]	0.851
GUUCCGUUGGCGUAAUGGUAACGCGUCUCCCUCCUAAGGAGAAGACUGUGGGUUCGAGUUCCGUACGGCACG [C49U C60U A69C]	0.566
GUUCCGUUGGCGUAAUGGUAACGCGUCUCCCUCCUAAGGAGAAGACUGCAAGUUCGAGUCCCGUACGGAACG [G50A G51A]	0.645
GUUCCGUUGGCGUAAUGGUAACGCGUCUCCCUCCUAAGGAGAAGACUGCGGAUUCGAGUACCGUACGGGACG [G52A C60A A69G]	≤ 0.5
GUUCCGUUGGCGUAAUGGUAACGCGUCUCCCUCCUAAGGAGAAGACUGCAGGUUCGGGUCCCGUACGGAACG [G50A A57G]	0.944
GUUCCGUUGGCGUAAUGGUAACGCGUCUCCCUCCUAAGGAGAAGACUGCAGGUUCGUGUCCCGUACGGAACG [G50A A57U]	0.6
GUUCCGUUGGCGUAAUGGUAACGCGUCUCCCUCCUAAGGAGAAGACUGUGGGUUCGAGUCCCGUACGGACCG [C49U A70C]	1.02
GUUCCGUUGGCGUAAUGGUAACGCGUCUCCCUCCUAAGGAGAAGACUGCACGUUCGAGUCCCGUCCGGAACG [G50A G51C A65C]	≤ 0.5
GUUCCGUUGGCGUAAUGGUAACGCGUCUCCCUCCUAAGGAGAAGACUGCGAGUUCGAAUCCCGUACGGAACG [G51A G58A]	0.967
GUUCCGUUGGCGUAAUGGUAACGCGUCUCCCUCCUAAGGAGAAGACUGCGAGUUCGAGUUUCGUGCGGCACG [G51A C60U C61U A65G A69C]	0.594
GUUCCGUUGGCGUAAUGGUAACGCGUCUCCCUCCUAAGGAGAAGACUGCAGGUUCGAGUACCGUACGGAACG [G50A C60A]	0.581
GUUCCGUUGGCGUAAUGGUAACGCGUCUCCCUCCUAAGGAGAAGACUGCCGGUUCCAGUCCCGUACGGAACG [G50C G56C]	0.614
GUUCCGUUGGCGUAAUGGUAACGCGUCUCCCUCCUAAGGAGAAGACUGUGGGUUCGAGUCCCGUACGGUACG [C49U A69U]	1.01
GUUCCGUUGGCGUAAUGGUAACGCGUCUCCCUCCUAAGGAGAAGACUGCCGGUUUGAGUCCCGUACGGGACG [G50C C55U A69G]	0.554

Variant	yeast fitness
GUUCCGUUGGCGUAAUGGUAACGCGUCUCCCUCCUAAGGAGAAGACUGCGCGUUCGAGUCACGUACGGAACG [G51C C61A]	0.516
GUUCCGUUGGCGUAAUGGUAACGCGUCUCCCUCCUAAGGAGAAGACUGCUGGUUCGAGUCCCGUACGGCACG [G50U A69C]	0.958
GUUCCGUUGGCGUAAUGGUAACGCGUCUCCCUCCUAAGGAGAAGACUGUGGGUUGGAGUCCCAUACGGAACG [C49U C55G G63A]	≤ 0.5
GUUCCGUUGGCGUAAUGGUAACGCGUCUCCCUCCUAAGGAGAAGACUGUGGGUUCAAGUCCCGUACAGAACG [C49U G56A G67A]	0.593
GUUCCGUUGGCGUAAUGGUAACGCGUCUCCCUCCUAAGGAGAAGACUGCGAGUUCGAGUCCCGUAGGGAACG [G51A C66G]	0.704
GUUCCGUUGGCGUAAUGGUAACGCGUCUCCCUCCUAAGGAGAAGACUGCGAGUUCGAGUCAGGUACGGAACG [G51A C61A C62G]	≤ 0.5
GUUCCGUUGGCGUAAUGGUAACGCGUCUCCCUCCUAAGGAGAAGACUGCGGAUUCGCGUCCCGUACGGUACG [G52A A57C A69U]	0.565
GUUCCGUUGGCGUAAUGGUAACGCGUCUCCCUCCUAAGGAGAAGACUGCGCGUUCAAGUCCCGUACGGAACG [G51C G56A]	0.698
GUUCCGUUGGCGUAAUGGUAACGCGUCUCCCUCCUAAGGAGAAGACUGCCGGUUCAAAUCCCGUACGGAACG [G50C G56A G58A]	0.64
GUUCCGUUGGCGUAAUGGUAACGCGUCUCCCUCCUAAGGAGAAGACUGUGGGUUCGGGUCCCGUACGGAACG [C49U A57G]	0.865
GUUCCGUUGGCGUAAUGGUAACGCGUCUCCCUCCUAAGGAGAAGACUGUGGGUGCGAGUCUCGUACGGAACG [C49U U54G C61U]	≤ 0.5
GUUCCGUUGGCGUAAUGGUAACGCGUCUCCCUCCUAAGGAGAAGACUGCUGGUUCGAGUCCCGUAUGGAACG [G50U C66U]	0.96
GUUCCGUUGGCGUAAUGGUAACGCGUCUCCCUCCUAAGGAGAAGACUGCAGGUUCGAGUCCCAUACGGAACG [G50A G63A]	0.943
GUUCCGUUGGCGUAAUGGUAACGCGUCUCCCUCCUAAGGAGAAGACUGCGGCUUCGAGUCCCGUACGGACCG [G52C A70C]	0.715
GUUCCGUUGGCGUAAUGGUAACGCGUCUCCCUCCUAAGGAGAAGACUGCCCGUUCGAGUCCCGUACGGAACG [G50C G51C]	0.522
GUUCCGUUGGCGUAAUGGUAACGCGUCUCCCUCCUAAGGAGAAGACUGCGAGUUCAAGCCCCGUACGGAACG [G51A G56A U59C]	0.565
GUUCCGUUGGCGUAAUGGUAACGCGUCUCCCUCCUAAGGAGAAGACUGCGAGUUCGAGUCCCGUACGGAGCG [G51A A70G]	0.85
GUUCCGUUGGCGUAAUGGUAACGCGUCUCCCUCCUAAGGAGAAGACUGUGGGUUCGAGUCCCGUGCAGUACG [C49U A65G G67A A69U]	≤ 0.5
GUUCCGUUGGCGUAAUGGUAACGCGUCUCCCUCCUAAGGAGAAGACUGCAGGUUCGAGUCCCGCACGGAACG [G50A U64C]	0.966
GUUCCGUUGGCGUAAUGGUAACGCGUCUCCCUCCUAAGGAGAAGACUGCGGAUUCGAGUCCCGUACGAAACG [G52A G68A]	0.678
GUUCCGUUGGCGUAAUGGUAACGCGUCUCCCUCCUAAGGAGAAGACUGCAGGUUCGAGUCACGUACGGAACG [G50A C61A]	0.744
GUUCCGUUGGCGUAAUGGUAACGCGUCUCCCUCCUAAGGAGAAGACUGCGGCUUCGUGUCCUGUAGGGAACG [G52C A57U C62U C66G]	≤ 0.5
GUUCCGUUGGCGUAAUGGUAACGCGUCUCCCUCCUAAGGAGAAGACUGCGGCUUCGCGUCCCGUACGGAACG [G52C A57C]	0.526
GUUCCGUUGGCGUAAUGGUAACGCGUCUCCCUCCUAAGGAGAAGACUGCGAGUUCGAGUGCCGUACGGAACG [G51A C60G]	0.596
GUUCCGUUGGCGUAAUGGUAACGCGUCUCCCUCCUAAGGAGAAGACUGCGAGUUCGAGUACCGUACGGAACG [G51A C60A]	0.599

Variant	yeast fitness
GUUCCGUUGGCGUAAUGGUAACGCGUCUCCCUCCUAAGGAGAAGACUGCGGCUUCGUGUUCUGUACGGAACG [G52C A57U C60U C62U]	≤ 0.5
GUUCCGUUGGCGUAAUGGUAACGCGUCUCCCUCCUAAGGAGAAGACUGCGGAUUCUAGUCCCGUACGGAACG [G52A G56U]	0.554
GUUCCGUUGGCGUAAUGGUAACGCGUCUCCCUCCUAAGGAGAAGACUGCGGAUUCGCGUCCCGUCCGGAACG [G52A A57C A65C]	0.647
GUUCCGUUGGCGUAAUGGUAACGCGUCUCCCUCCUAAGGAGAAGACUGCCGGUUCGAGUCCCGUACAGAACG [G50C G67A]	0.816
GUUCCGUUGGCGUAAUGGUAACGCGUCUCCCUCCUAAGGAGAAGACUGCGCGUUCGAGUCCCGUCUGGAACG [G51C A65C C66U]	≤ 0.5
GUUCCGUUGGCGUAAUGGUAACGCGUCUCCCUCCUAAGGAGAAGACUGCGGAUUGGUGUCCCGUACGGAACG [G52A C55G A57U]	≤ 0.5
GUUCCGUUGGCGUAAUGGUAACGCGUCUCCCUCCUAAGGAGAAGACUGUGGGUUCGAGCCUCGUACGGAACG [C49U U59C C61U]	0.618
GUUCCGUUGGCGUAAUGGUAACGCGUCUCCCUCCUAAGGAGAAGACUGCGGCUUCGCGUCCCCCACGGAACG [G52C A57C G63C U64C]	≤ 0.5
GUUCCGUUGGCGUAAUGGUAACGCGUCUCCCUCCUAAGGAGAAGACUGCGAGUUCCAGUCCCGUACGGAACG [G51A G56C]	0.597
GUUCCGUUGGCGUAAUGGUAACGCGUCUCCCUCCUAAGGAGAAGACUGUGGGUUCGAAUCCCGUGCGGAACG [C49U G58A A65G]	1
GUUCCGUUGGCGUAAUGGUAACGCGUCUCCCUCCUAAGGAGAAGACUGCAGGUUCGACUCCCGUACGGAACG [G50A G58C]	1.01
GUUCCGUUGGCGUAAUGGUAACGCGUCUCCCUCCUAAGGAGAAGACUGCAGGUUUGAGUCCCGUGCGGAACG [G50A C55U A65G]	≤ 0.5
GUUCCGUUGGCGUAAUGGUAACGCGUCUCCCUCCUAAGGAGAAGACUGCAGGUUCGAGACCCGUACGGAACG [G50A U59A]	0.831
GUUCCGUUGGCGUAAUGGUAACGCGUCUCCCUCCUAAGGAGAAGACUGCCGGUUCGAGUCCCGUACGGCACG [G50C A69C]	0.67
GUUCCGUUGGCGUAAUGGUAACGCGUCUCCCUCCUAAGGAGAAGACUGCCGGUUCGAGUCCCGUACGGUACG [G50C A69U]	0.833
GUUCCGUUGGCGUAAUGGUAACGCGUCUCCCUCCUAAGGAGAAGACUGCAGGUUCGAGUCCCGUACGAAACG [G50A G68A]	0.915
GUUCCGUUGGCGUAAUGGUAACGCGUCUCCCUCCUAAGGAGAAGACUGCACGUUCGAGUGCCGUACGGAACG [G50A G51C C60G]	≤ 0.5
GUUCCGUUGGCGUAAUGGUAACGCGUCUCCCUCCUAAGGAGAAGACUGUCGGUUCGAGUCCCGUACGGAACG [C49U G50C]	0.815
GUUCCGUUGGCGUAAUGGUAACGCGUCUCCCUCCUAAGGAGAAGACUGCAGGUUCGCGUGUCGUACGGAACG [G50A A57C C60G C61U]	≤ 0.5
GUUCCGUUGGCGUAAUGGUAACGCGUCUCCCUCCUAAGGAGAAGACUGCCGGUUCGAGUCCGGUACGGAUCG [G50C C62G A70U]	0.606
GUUCCGUUGGCGUAAUGGUAACGCGUCUCCCUCCUAAGGAGAAGACUGUGGGUUCGAGUCCGGUAUGGAACG [C49U C62G C66U]	0.608
GUUCCGUUGGCGUAAUGGUAACGCGUCUCCCUCCUAAGGAGAAGACUGCGGAUUCGAGUCCCCUACGGAACG [G52A G63C]	0.652
GUUCCGUUGGCGUAAUGGUAACGCGUCUCCCUCCUAAGGAGAAGACUGCGGAUUCGAGUCCCAUACGGAACG [G52A G63A]	0.546
GUUCCGUUGGCGUAAUGGUAACGCGUCUCCCUCCUAAGGAGAAGACUGCGAGUUCGAAUCCCGUUCGGAACG [G51A G58A A65U]	0.713
GUUCCGUUGGCGUAAUGGUAACGCGUCUCCCUCCUAAGGAGAAGACUGUGGGCUCGAGUCCCGUACGGCACG [C49U U53C A69C]	0.597
